Measurements published in ChEMBL document CHEMBL5523765, “Peptidic Boronic Acid Plasmodium falciparum SUB1 Inhibitors with Improved Selectivity over Human Proteasome” (J Med Chem, 2024).
Activity calls are given as the source filed them. No cut-off for these calls is given here.

How the values were obtained:
[1] = biological target: T1, Subtilisin-like protease 1 (Plasmodium falciparum) (UniProt O61142); experiment: Inhibition of recombinant Plasmodium falciparum SUB1 using Ac-CKITAQDDEESC-OH as fluorogenic substrate at 1 uM pre-incubated for 5 mins followed by substrate addition and measured every 3 mins for 60 mins by fluorescence based SpectraMax M5e plate reader; details: time 65.0 min
T1 sequence (whole entry): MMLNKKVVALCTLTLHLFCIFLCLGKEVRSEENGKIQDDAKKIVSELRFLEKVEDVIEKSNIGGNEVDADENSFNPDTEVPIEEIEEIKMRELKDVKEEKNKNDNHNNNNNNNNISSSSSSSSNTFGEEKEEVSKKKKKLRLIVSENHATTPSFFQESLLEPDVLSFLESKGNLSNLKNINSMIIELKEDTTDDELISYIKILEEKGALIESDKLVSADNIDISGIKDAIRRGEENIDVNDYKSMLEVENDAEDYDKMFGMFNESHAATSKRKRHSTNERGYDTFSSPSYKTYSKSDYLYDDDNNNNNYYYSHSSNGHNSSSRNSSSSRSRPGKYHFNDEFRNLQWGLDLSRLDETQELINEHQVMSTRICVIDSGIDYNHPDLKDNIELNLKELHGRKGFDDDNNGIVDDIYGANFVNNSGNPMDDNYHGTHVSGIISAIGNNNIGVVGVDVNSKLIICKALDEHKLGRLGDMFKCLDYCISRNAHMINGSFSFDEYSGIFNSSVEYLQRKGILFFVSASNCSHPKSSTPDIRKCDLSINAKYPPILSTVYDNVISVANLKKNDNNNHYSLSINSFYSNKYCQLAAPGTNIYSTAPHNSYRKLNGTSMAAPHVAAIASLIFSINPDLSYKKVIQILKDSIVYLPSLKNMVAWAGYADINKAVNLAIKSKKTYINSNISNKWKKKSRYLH

[2] = biological target: T2, Subtilisin-like protease 1 (Plasmodium falciparum, UniProt O61142); experiment: Inhibition of recombinant Plasmodium falciparum SUB1 using Ac-CKITAQDDEESC-OH as fluorogenic substrate pre-incubated for 5 mins followed by substrate addition and measured every 3 mins for 60 mins by fluorescence based SpectraMax M5e plate reader
T2 sequence (O61142 whole entry): T1 sequence (whole entry)
In short: (§1)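 Chymotrypsin-treated recombinant PfSUB1 stock (228 U/mL) was diluted 1:500 in 20 mM Tris-HCl pH 8.2, 150 mM NaCl, 12 mM CaCl2, 25 mM CHAPS. Inhibitor DMSO stocks (500 to 0.01 μM) were diluted 1:100 and preincubated with enzyme for 5 min. Fluorogenic SERA4st1F-6R12 substrate was then added (0.1 μM final), with ex 552/em 580 nm read every 3 min for 60 min.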

[3] = biological target: T3, Proteasome Macropain subunit MB1 (Homo sapiens, UniProt P28074); experiment: Inhibition of human 20s proteasome beta5 subunit mediated chymotrypsin-like activity using LLVY-R110 as substrate measured every three mins for 1 hr by fluorescence based SpectraMax M5e plate reader
T3 sequence (P28074 whole entry): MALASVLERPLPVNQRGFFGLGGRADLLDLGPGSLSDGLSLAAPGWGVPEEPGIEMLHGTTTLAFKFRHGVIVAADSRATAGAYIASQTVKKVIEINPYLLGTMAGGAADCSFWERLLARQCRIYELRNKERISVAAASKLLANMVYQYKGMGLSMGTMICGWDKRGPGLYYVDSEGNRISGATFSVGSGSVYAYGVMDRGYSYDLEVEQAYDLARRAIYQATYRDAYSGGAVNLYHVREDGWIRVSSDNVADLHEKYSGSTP
In short: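 Purified human 20S proteasome was diluted in TBS pH 7.4 to a 0.44 μM intermediate stock. Serial DMSO dilutions of inhibitor (1 μL) went into a 100 μL reaction with LLVY-R110 substrate, and 1 μL of proteasome stock was added to start.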

[4] = biological target: T2, Subtilisin-like protease 1; experiment: Inhibition of Plasmodium falciparum SUB1; in short: as §1
[5] = Selectivity ratio IC50 for human 20s proteasome beta5 subunit mediated chymotrypsin-like activity to IC50 for Plasmodium falciparum SUB1

IC50 [3] [µM]	SMILES	IC50 [4] [nM]	further results
–	CC(C)C[C@H](NC(=O)[C@H](Cc1ccccc1)NC(=O)c1cnccn1)B(O)O	–	inhibition [1]: inactive
–	CC[C@H](C)[C@H](NC(=O)[C@@H](NC(=O)c1ccccc1)C1CCCC1)C(=O)NCC(=O)N[C@@H](C)B(O)O	–	IC50 [2]: 3.2 nM
1	CC[C@H](C)[C@H](NC(=O)[C@@H](NC(=O)c1cc(C)cc(C)c1)C1CCCC1)C(=O)NCC(=O)N[C@H]1CCC(=O)OB1O	–	–
–	CC(=O)N[C@H](C(=O)N[C@H](C(=O)NCC(=O)N[C@@H](C)B(O)O)[C@@H](C)O)C1CCCC1	9.3	–
35.6	CC(=O)N[C@H](C(=O)N[C@H](C(=O)NCC(=O)N[C@H]1CCC(=O)OB1O)[C@@H](C)O)C1CCCC1	18.7	Ratio IC50 [5]: 1900
